An excerpt weighted towards active compounds, which were near 1.3% of everything screened.
Xi reactivation = activators of inactive X chromosome reactivation, primary screen, imaging, XiGFP fibroblasts, GFP high-content imaging, set 2. AID 743238, 2013. activation, % at 7.58 µM. 0.055% of 360,000 active. XiGFP mouse fibroblasts, % GFP-positive cells imaging, 3 d; cells co-treated with 5-aza-dC sensitizer; scaled so ellipticine positive control = 100%;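 active = mean normalized replicate activation at least 10% and every replicate at or above 10%; inconclusive = only one of the two criteria met; inactive = mean below 10% and not all replicates reach 10%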;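 also: 0% = median of on-plate neutral control wells and 100% = ellipticine 6 µM median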
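System: 68-5-11 XiGFP fibroblast line; Timing: 3 days compound exposure; Compound dosing: one concentration, pinned; Benchmarks: positive control ellipticine, 6 µM final; Buffer or medium: DMEM containing 5-aza-dC.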
MLL AF4-AF9 inh = inhibitors of AF4 peptide binding to AF9, primary screen, biochemical, AlphaScreen, biotin-AF4 peptide, FLAG-AF9, single point; 0.47% of 350,000 active; inhibition, % at 10 µM; AID 651704, 2012;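 active = every replicate reaching a set inhibition limit, whatever the replicate mean, cut at about 25% in these data; inconclusive = mean inhibition reaches that limit but some replicates miss it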;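 also: 0% = plate neutral control median and 100% = total signal loss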
RAD54 inh = inhibitors of human RAD54 branch migration, primary screen, biochemical, fluorescence, single point. DNA repair and recombination protein RAD54-like (Homo sapiens), Q92698. RAD54 Holliday junction branch migration, FAM/BHQ fluorescence. inhibition, % at 10.4 µM. 0.14% of 360,000 active. AID 602329, 2012;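 active = mean normalized replicate activity at least 40 and at least half of replicates scoring 40 or more; inconclusive = only one of the two criteria met; inactive = mean below 40 and under half of replicates reaching 40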;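 also: 0% = median of neutral control wells and 100% = median of positive control wells; inhibitors cause a drop in the FAM fluorescence signal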
S100A4 MyoIIA = inhibitors of S100A4-myosin IIA peptide binding, primary screen, biochemical, fluorescence polarization, TAMRA-MyoIIA peptide | Protein S100-A4 (Homo sapiens), P26447 | inhibition, % at 10.7 µM | 0.14% of 360,000 active | AID 652163, 2013;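 active = mean inhibition of at least 70% across replicates, with every replicate also reaching that level; inconclusive = mean inhibition reaches 70% but some replicates fall short; inactive = mean inhibition below 70%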
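Material: S100A4 monomer (human). Medium: Calcium-containing HEPES buffer, pH 7.2. Probe or stimulus: labelled myosin peptide probe, 5 nM. Compound dosing: one concentration per compound. Timing: polarization read 5 min after assay mix addition, stable 5–60 min. Benchmarks: DMSO as neutral control, TFP as positive control.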
RAD52 inh = RAD52 DNA annealing inhibitors, primary screen, biochemical, FRET, single point, set 2; recombinant RAD52 DNA annealing, FRET fluorescence; inhibition, % at 18.7 µM; 0.46% of 360,000 active; DNA repair protein RAD52 homolog (Homo sapiens), P43351;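 active = every replicate showing at least 50% inhibition; inconclusive = mean inhibition at least 50% but not in every replicate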
Target sequence (P43351 whole entry, looked up): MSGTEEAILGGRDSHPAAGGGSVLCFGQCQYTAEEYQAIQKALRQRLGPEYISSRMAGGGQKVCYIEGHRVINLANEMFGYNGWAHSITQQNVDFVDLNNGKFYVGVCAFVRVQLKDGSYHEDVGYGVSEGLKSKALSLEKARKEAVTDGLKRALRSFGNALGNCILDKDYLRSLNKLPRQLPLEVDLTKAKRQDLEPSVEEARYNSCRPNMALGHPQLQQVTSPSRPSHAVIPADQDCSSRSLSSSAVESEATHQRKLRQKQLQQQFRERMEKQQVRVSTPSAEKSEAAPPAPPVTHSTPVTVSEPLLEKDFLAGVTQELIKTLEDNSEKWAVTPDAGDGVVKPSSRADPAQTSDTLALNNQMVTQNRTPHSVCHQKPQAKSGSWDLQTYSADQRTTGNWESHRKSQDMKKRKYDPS
CASP6 VEID inh = human caspase-6 inhibitors, primary screen, biochemical, VEID-R110 fluorescence, single point, set 2 | P55212 | purified caspase-6, Z-VEID-R110 cleavage fluorescence | inhibition, % at 12.5 µM | 0.53% of 350,000 active | AID 686996, 2013;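 active = mean inhibition across replicates at least about 35%, with every replicate also reaching that limit, limit read from the data; inconclusive = only one of the two criteria met; inactive = neither criterion met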;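 also: 0% = median of neutral control wells and 100% = no fluorescence left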
Target sequence (P55212 24-179 limits assumed): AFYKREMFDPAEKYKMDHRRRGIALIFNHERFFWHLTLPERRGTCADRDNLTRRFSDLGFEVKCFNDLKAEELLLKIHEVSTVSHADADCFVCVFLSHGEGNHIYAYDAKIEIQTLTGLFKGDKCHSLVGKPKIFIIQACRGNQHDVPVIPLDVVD
Target sequence (P55212 194-293 limits assumed): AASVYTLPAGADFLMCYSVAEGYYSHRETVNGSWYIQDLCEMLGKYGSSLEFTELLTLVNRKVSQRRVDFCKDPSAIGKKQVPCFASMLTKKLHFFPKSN
An asterisk follows results filed as active.

Results for C[C@@H]1CN([C@H](C)CO)C(=O)c2cc(-c3ccncc3)cnc2O[C@H]1CN(C)C(=O)C1CCC1 ?
Xi reactivation: 0

How did COc1ccc(NC(=O)Nc2ccc3c(c2)C(=O)N([C@H](C)CO)C[C@H](C)[C@H](CN(C)Cc2ccc(C(F)(F)F)cc2)OCCCC[C@H](C)O3)cc1 do in these assays?
Xi reactivation: 0; MLL AF4-AF9 inh: -5; RAD54 inh: -1; S100A4 MyoIIA: 157*; RAD52 inh: -15; CASP6 VEID inh: 0

How did CC(O)CN=c1cc(-c2ccccc2)oc2ccc(Cl)cc12 (stereo not given) do in these assays?
RAD54 inh: 67*; S100A4 MyoIIA: -3; RAD52 inh: 31; CASP6 VEID inh: 1

Results for C[C@@H]1CCCCO[C@H](CN(C)C(=O)Cc2ccccc2)[C@@H](C)CN([C@H](C)CO)C(=O)c2cc(NC(=O)Cc3ccccc3)ccc2O1 ?
Xi reactivation: 0; MLL AF4-AF9 inh: 2; RAD54 inh: -15; S100A4 MyoIIA: 0; RAD52 inh: 8; CASP6 VEID inh: 0

Results for CCCNC(=O)C[C@H]1C[C@H]2c3cc(NC(=O)c4cccnc4)ccc3O[C@H]2[C@H](CO)O1 ?
Xi reactivation: 3; RAD54 inh: 3

How did CN1c2ccc(-c3cccc(F)c3)cc2[C@H]2[C@H](CCN2C(=O)C2CCC2)[C@H]1CO do in these assays?
Xi reactivation: 0; MLL AF4-AF9 inh: 28*; RAD52 inh: -2

Results for C[C@@H]1CN([C@@H](C)CO)C(=O)c2cc(NC(=O)CCN3CCOCC3)ccc2O[C@@H]1CN(C)Cc1ccccc1 ?
Xi reactivation: 0; MLL AF4-AF9 inh: -1; RAD54 inh: -3; S100A4 MyoIIA: 1; RAD52 inh: -27; CASP6 VEID inh: 3

Results for CCCNC(=O)NC[C@H]1[C@@H](c2ccc(C3=CCCCC3)cc2)[C@@H](CO)N1C(C)=O ?
Xi reactivation: 0; MLL AF4-AF9 inh: 5; RAD54 inh: -5; S100A4 MyoIIA: -7; RAD52 inh: -41; CASP6 VEID inh: 2

Results for CN1C(=O)c2cc(NC(=O)Nc3ccc(Cl)cc3)ccc2OC[C@@H]2O[C@H](CC(=O)NCCN3CCCCC3)CC[C@@H]21 ?
Xi reactivation: 0; MLL AF4-AF9 inh: 7; RAD54 inh: 18; S100A4 MyoIIA: -2; RAD52 inh: 54*; CASP6 VEID inh: 3

Results for C[C@@H]1CN([C@@H](C)CO)C(=O)c2cc(NC(=O)CCC(F)(F)F)ccc2O[C@@H]1CN(C)C ?
Xi reactivation: 0; MLL AF4-AF9 inh: -2; RAD54 inh: -5; S100A4 MyoIIA: 55; RAD52 inh: -8; CASP6 VEID inh: 3

Results for COc1ccc(S(=O)(=O)Nc2ccc3c(c2)C(=O)N([C@@H](C)CO)C[C@H](C)[C@@H](CN(C)C(=O)Nc2ccccc2)OCCCC[C@H](C)O3)cc1 ?
Xi reactivation: 0; RAD54 inh: -15

What do the screens show for `COc1cc(CN2CCc3ccccc3C2)cc([N+](=O)[O-])c1O`?
Xi reactivation: 0; MLL AF4-AF9 inh: 2; RAD54 inh: 5; S100A4 MyoIIA: 3; RAD52 inh: 1; CASP6 VEID inh: 47*

What do the screens show for `CCC(=O)N(C1=C(NC)C(=O)c2ccccc2C1=O)C(C)C`?
Xi reactivation: 0; MLL AF4-AF9 inh: 0; S100A4 MyoIIA: -2; RAD52 inh: -4; CASP6 VEID inh: 72*

What do the screens show for `COc1ccc(CN(C)C[C@@H]2OCCCC[C@H](C)Oc3ccc(NC(=O)Nc4ccc(C(F)(F)F)cc4)cc3C(=O)N([C@H](C)CO)C[C@@H]2C)cc1`?
Xi reactivation: 0; MLL AF4-AF9 inh: 8; RAD54 inh: -7; S100A4 MyoIIA: -9; RAD52 inh: 53*; CASP6 VEID inh: 1

What do the screens show for `C[C@H](CO)N1C[C@H](C)[C@H](CN(C)C(=O)Nc2ccc(N3CCN(C)CC3)cc2)OCc2cn(nn2)CCCC1=O`?
Xi reactivation: 0; MLL AF4-AF9 inh: 4; RAD54 inh: 0; S100A4 MyoIIA: 25; RAD52 inh: 16; CASP6 VEID inh: 0

How did CO[C@H]1CN(C)C(=O)c2ccc(NC(=O)CC(F)(F)F)cc2OC[C@@H](C)N(CC2CC2)C[C@@H]1C do in these assays?
Xi reactivation: 0

What do the screens show for `CSc1ccc(CN2CCC2(C)C(=O)Nc2cccc(NS(C)(=O)=O)c2)cc1` (stereo not given)?
Xi reactivation: 0; MLL AF4-AF9 inh: 0; RAD54 inh: 1; S100A4 MyoIIA: 1; RAD52 inh: -10; CASP6 VEID inh: 41*

What do the screens show for `COCC(=O)Nc1ccc2c(c1)OC[C@H](C)N(C(=O)c1ccccc1)C[C@H](C)[C@H](OC)CN(C)C2=O`?
Xi reactivation: 0; MLL AF4-AF9 inh: -3; RAD54 inh: 0; S100A4 MyoIIA: -2; RAD52 inh: 6

How did O=C(C[C@H]1CC[C@H](NS(=O)(=O)c2cccc(F)c2)[C@@H](CO)O1)NCc1ccc2c(c1)OCO2 do in these assays?
Xi reactivation: 0; MLL AF4-AF9 inh: 9; RAD54 inh: 4; S100A4 MyoIIA: 105*; RAD52 inh: -3; CASP6 VEID inh: -2

Results for C[C@H]1CCCCO[C@H](CN(C)C(=O)Nc2ccc(C(F)(F)F)cc2)[C@@H](C)CN([C@@H](C)CO)C(=O)c2cc(NS(=O)(=O)c3ccccc3)ccc2O1 ?
Xi reactivation: 0; MLL AF4-AF9 inh: -5; RAD54 inh: -4; S100A4 MyoIIA: 86*; RAD52 inh: -32; CASP6 VEID inh: 0

What do the screens show for `Oc1ccc(/C=N/N(Cc2ccccc2)c2ccccc2)c(O)c1O`?
Xi reactivation: 0; MLL AF4-AF9 inh: 27*; S100A4 MyoIIA: -2; RAD52 inh: -8; CASP6 VEID inh: 20

What do the screens show for `CCCCCOc1ccc(C2C(C(=O)c3ccc(C)o3)=C(O)C(=O)N2c2cc(C)on2)cc1` (stereo not given)?
Xi reactivation: 0; MLL AF4-AF9 inh: -2; RAD54 inh: 6; S100A4 MyoIIA: -6; RAD52 inh: -7; CASP6 VEID inh: 39*

How did O=C1NC(=O)/C(=C\c2ccc(O)cc2O)S1 do in these assays?
Xi reactivation: 0; MLL AF4-AF9 inh: -6; S100A4 MyoIIA: 5; RAD52 inh: -23; CASP6 VEID inh: 87*

Results for C[C@@H]1CN([C@@H](C)CO)S(=O)(=O)c2ccc(/C=C/c3ccccc3)cc2O[C@@H]1CN(C)C(=O)NC1CCCC1 ?
Xi reactivation: -1; MLL AF4-AF9 inh: 4; RAD54 inh: 4; S100A4 MyoIIA: -12; RAD52 inh: -2; CASP6 VEID inh: 1

Results for CCCNC(=O)[C@@H]1[C@@H](CO)[C@@H]2Cn3c(ccc(-c4ccccc4F)c3=O)[C@@H]2N1CC1CC1 ?
Xi reactivation: 1; MLL AF4-AF9 inh: -1; RAD54 inh: -13; S100A4 MyoIIA: 3; RAD52 inh: 12; CASP6 VEID inh: 1

What do the screens show for `COCCNc1nc2cc(-c3ccsc3)sc2c(=O)n1C`?
Xi reactivation: 0; MLL AF4-AF9 inh: -6; RAD54 inh: -13; S100A4 MyoIIA: -4; RAD52 inh: 3; CASP6 VEID inh: 2

How did CC(=O)Nc1cc(-c2cccc(NS(C)(=O)=O)c2)cn2c(-c3cccc(C(F)(F)F)c3)cnc12 do in these assays?
Xi reactivation: 0; MLL AF4-AF9 inh: 3; RAD54 inh: -5; S100A4 MyoIIA: -4; RAD52 inh: -73; CASP6 VEID inh: 0
